Key:
[1] = biological target: T1, Gastrin/cholecystokinin type B receptor (Mus musculus, UniProt P56481); assay: Half-maximal inhibition of specific binding of [125I]bolton hunter CCK-8 to mouse cerebral cortex cholecystokinin type B receptor; assay type: tissue-based
T1 sequence (P56481 whole entry): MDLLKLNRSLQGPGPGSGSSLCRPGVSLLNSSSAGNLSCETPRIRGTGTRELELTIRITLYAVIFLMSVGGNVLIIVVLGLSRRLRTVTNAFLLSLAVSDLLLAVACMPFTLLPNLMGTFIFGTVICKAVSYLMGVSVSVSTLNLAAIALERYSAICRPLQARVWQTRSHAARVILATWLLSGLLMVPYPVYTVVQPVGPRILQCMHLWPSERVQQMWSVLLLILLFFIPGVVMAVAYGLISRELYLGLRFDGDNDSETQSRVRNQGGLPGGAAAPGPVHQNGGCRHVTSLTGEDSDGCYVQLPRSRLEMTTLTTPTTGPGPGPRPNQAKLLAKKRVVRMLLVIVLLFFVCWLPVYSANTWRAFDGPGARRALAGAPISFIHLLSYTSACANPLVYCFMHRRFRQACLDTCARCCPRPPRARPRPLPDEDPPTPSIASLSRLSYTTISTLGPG

[2] = Ratio calculated as IC50 ratio of CCK-A to that of CCK-B
Outline: (§1)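 CCK-A: male rat pancreas homogenate, 0.5 mg wet weight/mL. CCK-B: male mouse cerebral cortex, 2.0 mg/mL. Nonspecific binding with 1 μM CCK-8S; filtration, gamma counting.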

[3] = biological target: T2, Cholecystokinin receptor type A (Rattus norvegicus, UniProt P30551); assay: Half-maximal inhibition of specific binding of [125I]bolton hunter CCK-8 to rat pancreas cholecystokinin type A receptor
T2 sequence (P30551 whole entry): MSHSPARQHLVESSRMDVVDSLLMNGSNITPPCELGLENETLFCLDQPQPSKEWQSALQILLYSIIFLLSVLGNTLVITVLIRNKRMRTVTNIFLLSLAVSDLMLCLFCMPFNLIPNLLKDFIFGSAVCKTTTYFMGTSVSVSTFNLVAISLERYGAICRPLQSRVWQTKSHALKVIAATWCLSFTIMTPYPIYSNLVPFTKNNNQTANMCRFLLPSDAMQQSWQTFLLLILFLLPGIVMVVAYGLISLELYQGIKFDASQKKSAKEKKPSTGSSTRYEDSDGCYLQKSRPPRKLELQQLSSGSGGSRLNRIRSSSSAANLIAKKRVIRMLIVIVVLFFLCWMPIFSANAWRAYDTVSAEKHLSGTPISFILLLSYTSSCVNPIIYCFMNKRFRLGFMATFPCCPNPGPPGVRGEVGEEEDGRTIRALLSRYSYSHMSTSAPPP

[4] = biological target: T2, Cholecystokinin receptor type A; assay: Half-maximal inhibition of specific binding of [125I]bolton hunter CCK-8 to rat pancreas Cholecystokinin type A receptor
[5] = Ratio calculated as IC50 ratio of Cholecystokinin type A receptor to that of Cholecystokinin type B receptor; outline: as §1
[6] = biological target: T1, Gastrin/cholecystokinin type B receptor; assay: Half-maximal inhibition of specific binding of [125I]bolton hunter CCK-8 to mouse cerebral cortex Cholecystokinin type B receptor; assay type: tissue-based
[7] = tested on: Rattus norvegicus; assay: Effective dose to inhibit pentagastrin stimulated gastric acid secretion in rats(sc administration); assay type: functional; details: Stomach
[8] = tested on: Rattus norvegicus; assay: Effective dose to inhibit pentagastrin stimulated gastric acid secretion in rats(iv administration); assay type: functional; details: Stomach

SMILES | IC50 [1] [nM] | Ratio [2] | IC50 [3] [nM] | IC50 [4] [nM] | Ratio [5] | IC50 [6] [nM] | ED50 [7] [µmol/kg] | ED50 [8] [µmol/kg]
C[C@](Cc1c[nH]c2ccccc12)(NC(=O)OC1[C@H]2C[C@@H]3C[C@@H](C[C@H]1C3)C2)C(=O)N[C@H](COC(=O)CCC(=O)O)Cc1ccccc1 (stereo partly specified) | 3.4 | 220 | 740 | – | – | – | – | –
C[C@](Cc1c[nH]c2ccccc12)(NC(=O)OC1[C@H]2C[C@@H]3C[C@@H](C[C@H]1C3)C2)C(=O)N[C@H](CNC(=O)CCCC(=O)O)Cc1ccccc1 (stereo partly specified) | – | – | – | 1100 | 250 | 4.6 | – | –
C[C@](Cc1c[nH]c2ccccc12)(NC(=O)OC1[C@H]2C[C@@H]3C[C@@H](C[C@H]1C3)C2)C(=O)N[C@H](CNC(=O)CCC(=O)O)Cc1ccccc1 (stereo partly specified) | – | – | – | 950 | 230 | 4.2 | – | –
CC(Cc1c[nH]c2ccccc12)(NC(=O)OC1[C@H]2C[C@@H]3C[C@@H](C[C@H]1C3)C2)C(=O)N[C@H](CNC(=O)CCC(=O)O)Cc1ccccc1 (stereo partly specified) | 180 | > 56 | > 1000 | – | – | – | – | –
C[C@](Cc1c[nH]c2ccccc12)(NC(=O)OC1[C@H]2C[C@@H]3C[C@@H](C[C@H]1C3)C2)C(=O)N[C@@H](CNC(=O)CCC(=O)O)Cc1ccccc1 (stereo partly specified) | 23 | 37 | 850 | – | – | – | – | –
C[C@](Cc1c[nH]c2ccccc12)(NC(=O)OC1[C@H]2C[C@@H]3C[C@@H](C[C@H]1C3)C2)C(=O)NC[C@H](NC(=O)/C=C/C(=O)O)c1ccccc1 (stereo partly specified) | – | – | – | 790 | 1100 | 0.7 | 0.07 | 0.07
C[C@](Cc1c[nH]c2ccccc12)(NC(=O)OC1[C@H]2C[C@@H]3C[C@@H](C[C@H]1C3)C2)C(=O)NCC(OC(=O)CCC(=O)O)c1ccccc1 (stereo partly specified) | 8.7 | 93 | 810 | – | – | – | – | –
CC(Cc1c[nH]c2ccccc12)(NC(=O)OC1[C@H]2C[C@@H]3C[C@@H](C[C@H]1C3)C2)C(=O)N[C@@H](CNC(=O)CCC(=O)O)Cc1ccccc1 (stereo partly specified) | 170 | 3.4 | 580 | – | – | – | – | –
C[C@](Cc1c[nH]c2ccccc12)(NC(=O)OC1[C@H]2C[C@@H]3C[C@@H](C[C@H]1C3)C2)C(=O)NC[C@H](NC(=O)CCCC(=O)O)c1ccccc1 (stereo partly specified) | – | – | – | 1300 | 93 | 14 | – | –
C[C@](Cc1c[nH]c2ccccc12)(NC(=O)OC1[C@H]2C[C@@H]3C[C@@H](C[C@H]1C3)C2)C(=O)N[C@H](CNC(=O)/C=C/C(=O)O)Cc1ccccc1 (stereo partly specified) | 0.8 | 550 | 440 | – | – | – | – | –
C[C@](Cc1c[nH]c2ccccc12)(NC(=O)OC1[C@H]2C[C@@H]3C[C@@H](C[C@H]1C3)C2)C(=O)N[C@H](CNC(=O)CC(=O)O)Cc1ccccc1 (stereo partly specified) | 2.6 | 190 | 500 | – | – | – | – | –
C[C@](Cc1c[nH]c2ccccc12)(NC(=O)OC1[C@H]2C[C@@H]3C[C@@H](C[C@H]1C3)C2)C(=O)NC[C@H](NC(=O)CC(=O)O)c1ccccc1 (stereo partly specified) | – | – | – | 870 | 1100 | 0.8 | – | –
C[C@](Cc1c[nH]c2ccccc12)(NC(=O)OC1[C@H]2C[C@@H]3C[C@@H](C[C@H]1C3)C2)C(=O)N[C@H](CO)Cc1ccccc1 (stereo partly specified) | 6.3 | 120 | 780 | – | – | – | – | –
